Experimental data reported in ChEMBL document CHEMBL4765393, “Discovery of novel small molecule inhibitors of S100P with in vitro anti-metastatic effects on pancreatic cancer cells” (Eur J Med Chem, 2020).
The source made the active and inactive calls. The calls are words filed in the database; no cut-off is given here.

How the values were obtained:
BXPC-3 [1] = test: Cytotoxicity against S100P expressing human BXPC-3 cells assessed as LDH release at 10 uM measured after 24 hrs by LDH assay; format: functional, cell-based
Method in brief: (§1)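 1 × 10^5 BxPC-3 (RPMI-1640) or Panc-1 (DMEM high glucose) cells were allowed to adhere for 24 h, then given 10 μM compound. Membrane integrity was measured by LDH release (CytoTox-ONE) every 24 h for up to 3 days, with background OD subtracted.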

BXPC-3 [2] = test: Antiinvasive activity in S100P expressing human BXPC-3 cells assessed as inhibition of cell invasion at 10 uM incubated for 48 hrs by transwell invasion assay; format: functional, cell-based
Method in brief: (§2)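 Matrigel-coated Transwell (PET membrane, 8 μm pores). BxPC-3 (RPMI-1640) or Panc-1 (DMEM) cells were seeded at 2 × 10^5 cells/mL in serum-free medium in the upper chamber, with 10% FBS below as chemoattractant. Cells were given 10 μM compound (0.1% DMSO final) for 48 h at 37 °C, 5% CO2. Invaded cells were Diff-Quik stained and counted in five ×100 fields. Three independent experiments.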

PANC-1 [3] = test: Antiinvasive activity in human PANC-1 cells assessed as inhibition of cell invasion at 10 uM incubated for 48 hrs by transwell invasion assay; format: functional, cell-based; method in brief: as §2
PANC-1 [4] = test: Cytotoxicity against human PANC-1 cells assessed as reduction in cell viability at 10 uM measured after 24 hrs by MTS assay; format: functional, cell-based
Method in brief: (§3)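 1 × 10^5 BxPC-3 (RPMI-1640) or Panc-1 (DMEM high glucose) cells, in medium with 10% FBS, were allowed to adhere for 24 h, then given 10 μM compound. MTS absorbance was read at 492 nm every 24 h. Background was subtracted and values normalized to untreated cells. n = 3 separate experiments.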

PANC-1 [5] = test: Cytotoxicity against human PANC-1 cells assessed as LDH release at 10 uM measured after 24 hrs by LDH assay; format: functional, cell-based; method in brief: as §1
BXPC-3 [6] = test: Cytotoxicity against S100P expressing human BXPC-3 cells assessed as reduction in cell viability at 10 uM measured after 24 hrs by MTS assay; format: functional, cell-based; method in brief: as §3
Homo sapiens = organism: Homo sapiens; test: Inhibition of human recombinant S100P/RAGE interaction incubated for 1 hr and measured by ELISA based binding assay
Method in brief: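 His-tagged human S100P, expressed in E. coli BL21 and Ni-NTA purified, was coated at 2 μM in PBS pH 7.4 with 1 mM CaCl2, 10 μM ZnCl2 and 0.5 mM MgCl2 overnight at 37 °C, then blocked with 1% BSA for 2 h. Wells got increasing compound concentrations in triplicate, then human RAGE-Fc for 1 h at 37 °C, anti-human HRP for 1 h, and TMB for 20 min. Read at 450 nm, normalized to S100P+RAGE-Fc; IC50 estimated.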

[7] = Aqueous solubility of the compound in 0.1% DMSO; format: physicochemical; conditions: buffer
[8] = Aqueous solubility of the compound in 1% DMSO; format: physicochemical; conditions: buffer
PANC-1 [9] = test: Antiinvasive activity in human PANC-1 cells assessed as inhibition of cell invasion at 100 to 200 uM incubated for 48 hrs by transwell invasion assay; conditions: dose 100-200 µM
BXPC-3 [10] = test: Antiinvasive activity in S100P expressing human BXPC-3 cells assessed as inhibition of cell invasion at 100 to 200 uM incubated for 48 hrs by transwell invasion assay; conditions: dose 100-200 µM

## Cc1ccc(-c2ccc(=O)n(CC(=O)Nc3ccc(-n4cnnn4)cc3)n2)cc1
BXPC-3 [1]
  Activity: inactive
BXPC-3 [2]
  Activity: Active
PANC-1 [3]
  Activity: inactive
PANC-1 [4]
  Activity: inactive
PANC-1 [5]
  Activity: inactive
BXPC-3 [6]
  Activity: inactive

## O=C1C2C3c4ccccc4C(c4ccccc43)C2C(=O)N1c1ccccc1 (centres undefined)
Homo sapiens
  INH: 10 nM
BXPC-3 [1]
  Activity: inactive
BXPC-3 [2]
  Activity: Active
PANC-1 [3]
  Activity: inactive
PANC-1 [4]
  Activity: inactive
[7]
  solubility: Soluble
[8]
  solubility: Soluble
PANC-1 [5]
  Activity: inactive
BXPC-3 [6]
  Activity: inactive

## O=C(O)c1cc(=O)c2c(OCC(O)COc3cccc4oc(C(=O)O)cc(=O)c34)cccc2o1
PANC-1 [9]
  Activity: Active
BXPC-3 [1]
  Activity: inactive
BXPC-3 [2]
  Activity: inactive
PANC-1 [3]
  Activity: inactive
PANC-1 [4]
  Activity: inactive
PANC-1 [5]
  Activity: inactive
BXPC-3 [6]
  Activity: inactive
BXPC-3 [10]
  Activity: Active

## O=C(O)c1ccc(N2C(=O)C3C4c5ccccc5C([N+](=O)[O-])(c5ccccc54)C3C2=O)cc1 (centres undefined)
Homo sapiens
  INH: < 10 nM
BXPC-3 [1]
  Activity: inactive
BXPC-3 [2]
  Activity: Active
PANC-1 [3]
  Activity: inactive
PANC-1 [4]
  Activity: inactive
[7]
  solubility: Soluble
[8]
  solubility: Soluble
PANC-1 [5]
  Activity: inactive
BXPC-3 [6]
  Activity: inactive

## O=C(Cc1cc(O)n[nH]1)N/N=C/c1c(Cl)cccc1Cl
BXPC-3 [1]
  Activity: inactive
BXPC-3 [2]
  Activity: Active
PANC-1 [3]
  Activity: inactive
PANC-1 [4]
  Activity: inactive
PANC-1 [5]
  Activity: inactive
BXPC-3 [6]
  Activity: inactive

## O=C1C2C3c4ccccc4C([N+](=O)[O-])(c4ccccc43)C2C(=O)N1c1cccc(F)c1 (centres undefined)
Homo sapiens
  INH: 100 nM
BXPC-3 [1]
  Activity: inactive
BXPC-3 [2]
  Activity: Active
PANC-1 [3]
  Activity: inactive
PANC-1 [4]
  Activity: inactive
[7]
  solubility: Soluble
[8]
  solubility: Soluble
PANC-1 [5]
  Activity: inactive
BXPC-3 [6]
  Activity: inactive

## N#CCCn1cc(C(=O)Nc2ccc(C(=O)O)cc2)c(-c2ccccc2)n1
BXPC-3 [1]
  Activity: inactive
BXPC-3 [2]
  Activity: Active
PANC-1 [3]
  Activity: inactive
PANC-1 [4]
  Activity: inactive
PANC-1 [5]
  Activity: inactive
BXPC-3 [6]
  Activity: inactive

## O=C1C2C3c4ccccc4C(c4ccccc43)C2C(=O)N1c1ccc(F)cc1 (centres undefined)
Homo sapiens
  INH: 10 nM
BXPC-3 [1]
  Activity: inactive
BXPC-3 [2]
  Activity: Active
PANC-1 [3]
  Activity: inactive
PANC-1 [4]
  Activity: inactive
[7]
  solubility: Soluble
[8]
  solubility: Soluble
PANC-1 [5]
  Activity: inactive
BXPC-3 [6]
  Activity: inactive

## COc1ccc(/C=C2/C(=O)NC(=O)N(c3ccc(Cl)c(Cl)c3)C2=O)cc1C(=O)O
BXPC-3 [1]
  Activity: inactive
BXPC-3 [2]
  Activity: Active
PANC-1 [3]
  Activity: inactive
PANC-1 [4]
  Activity: inactive
PANC-1 [5]
  Activity: inactive
BXPC-3 [6]
  Activity: inactive

## O=C1C2C3c4ccccc4C(c4ccccc43)C2C(=O)N1c1cccc(F)c1 (centres undefined)
Homo sapiens
  INH: 10 nM
BXPC-3 [1]
  Activity: inactive
BXPC-3 [2]
  Activity: Active
PANC-1 [3]
  Activity: inactive
PANC-1 [4]
  Activity: inactive
[7]
  solubility: Soluble
[8]
  solubility: Soluble
PANC-1 [5]
  Activity: inactive
BXPC-3 [6]
  Activity: inactive

## O=C(O)c1cccc(N2C(=O)C3C4c5ccccc5C([N+](=O)[O-])(c5ccccc54)C3C2=O)c1 (centres undefined)
Homo sapiens
  INH: 10 nM
BXPC-3 [1]
  Activity: inactive
BXPC-3 [2]
  Activity: Active
PANC-1 [3]
  Activity: inactive
PANC-1 [4]
  Activity: inactive
PANC-1 [5]
  Activity: inactive
BXPC-3 [6]
  Activity: inactive
